Measured values: ChEMBL document CHEMBL4190381, “Biofilm inhibition and anti-Candida activity of a cationic lipo-benzamide molecule with twin-nonyl chain” (Bioorg Med Chem Lett, 2018)
In brackets after ≈: the same amount, converted by molar mass. Activity calls are given as the source filed them. No cut-off for these calls is given here.

Legend:
[1] = system: Candida albicans; test: Antifungal activity against Candida albicans ATCC 90028 planktonic cells assessed as inhibition of fungal growth incubated for 48 hrs by broth microdilution assay; assay type: functional; conditions: for MIC80: ATCC 90028, 48 h
Outline: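 Broth microdilution against planktonic C. albicans ATCC 90028. MIC is the lowest concentration giving […] relative to the growth control. Percent inhibition is taken against an untreated growth control and plotted versus concentration.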

[2] = system: Candida albicans; test: Antifungal activity against Candida albicans Gu4 assessed as inhibition of fungal growth incubated for 48 hrs by broth microdilution assay; assay type: functional; conditions: Gu4, 48 h
Outline: (§1)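 Broth microdilution against planktonic Candida cultures, with fluconazole as reference antifungal. MIC read as lowest concentration giving […] relative to a growth control without compound. Percentage inhibition versus growth control was plotted against concentration.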

[3] = Safety index, ratio of HC90 for hemolytic activity in human erythrocytes to MIC for antifungal activity against Candida albicans ATCC 90028 planktonic cells; assay type: toxicity, cell-based
[4] = system: Candida parapsilosis; test: Antifungal activity against Candida parapsilosis MTCC 7043 assessed as inhibition of fungal growth incubated for 48 hrs by broth microdilution assay; assay type: functional; conditions: Lodderomyces parapsilosis, MTCC 7043, 48 h; outline: as §1
[5] = system: Candida albicans; test: Toxicity in Candida albicans ATCC 90028 planktonic cells assessed as induction of protein release at 12.5 ug/ml incubated for 1 hr by spectrophotometry; assay type: organism-based
Outline: (§2)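 C. albicans cells incubated with increasing compound concentrations. Supernatant OD260 (nucleic acids) and OD280 (proteins) recorded to quantify macromolecule release on lysis.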

[6] = system: Candida albicans; test: Antifungal activity against Candida albicans DSY296 assessed as inhibition of fungal growth incubated for 48 hrs by broth microdilution assay; assay type: functional; conditions: DSY296, 48 h; outline: as §1
[7] = system: Erythrocyte; test: Hemolytic activity in human erythrocytes assessed as induction of hemolysis incubated for 1 hr by spectrophotometry; assay type: cell-based
Outline: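 Human erythrocytes incubated with a range of concentrations. Released hemoglobin is measured spectrophotometrically and expressed as percent hemolysis. 1% Triton X-100 gives 100% lysis, and a buffer-treated sample is the negative control. HC90 is the concentration lysing 90% of RBCs.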

[8] = system: Candida tropicalis; test: Antifungal activity against Candida tropicalis MTCC 9038 assessed as inhibition of fungal growth incubated for 48 hrs by broth microdilution assay; assay type: functional; conditions: MTCC 9038, 48 h; outline: as §1
[9] = system: Pichia kudriavzevii; test: Antifungal activity against Candida krusei MTCC 9215 assessed as inhibition of fungal growth incubated for 48 hrs by broth microdilution assay; assay type: functional; conditions: MTCC 9215, 48 h; outline: as §1
[10] = system: Candida albicans; test: Inhibition of adhesion of Candida albicans ATCC 90028 on polystyrene surface incubated for 90 mins by MTT assay; assay type: functional, organism-based
Outline: (§3)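 C. albicans ATCC 90028 cells adhered to polystyrene wells with test compound. Adhesion is quantified by MTT metabolic assay and expressed as percent inhibition versus an untreated growth control. Fluconazole is the reference, tested up to 25 µg ml-1.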

[11] = system: Candida albicans; test: Toxicity in Candida albicans ATCC 90028 planktonic cells assessed as induction of morphological changes at 3.1 ug/ml incubated for 24 hrs by scanning electron Microscopy; assay type: organism-based
Outline: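 C. albicans ATCC 90028 cells incubated 24 h with 3.1 µg ml-1 compound. Surface morphology examined by scanning electron microscopy at 2500X and 5000X magnification against untreated cells.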

[12] = system: Candida albicans; test: Antifungal activity against Candida albicans DSY294 assessed as inhibition of fungal growth incubated for 48 hrs by broth microdilution assay; assay type: functional; conditions: DSY294, 48 h; outline: as §1
[13] = system: Candida albicans; test: Antifungal activity against Candida albicans Gu5 assessed as inhibition of fungal growth incubated for 48 hrs by broth microdilution assay; assay type: functional; conditions: Gu5, 48 h; outline: as §1
[14] = system: Candida albicans; test: Antibiofilm activity against Candida albicans ATCC 90028 grown on polystyrene surface assessed as inhibition of biofilm formation added immediately after cell adhesion by MTT assay; assay type: functional
Outline: (§4)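 1x10^6 C. albicans ATCC 90028 cells allowed to grow and adhere in polystyrene-coated 96-well wells; compound added at different time points to cover adhesion, biofilm formation or mature biofilm stages. Inhibition quantified by MTT metabolic assay against untreated growth control. BIC80 and BEC80 taken as concentrations giving 80% inhibition of formation or of mature biofilm respectively.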

[15] = system: Nakaseomyces glabratus; test: Antifungal activity against Candida glabrata MTCC 3814 assessed as inhibition of fungal growth incubated for 48 hrs by broth microdilution assay; assay type: functional; conditions: MTCC 3814, 48 h; outline: as §1
[16] = system: Candida albicans; test: Antifungal activity against Candida albicans SC5314 assessed as inhibition of fungal growth incubated for 48 hrs by broth microdilution assay; assay type: functional; conditions: SC5314, 48 h; outline: as §1
[17] = system: Candida albicans; test: Inhibition of adhesion of Candida albicans ATCC 90028 on polystyrene surface at 12.5 ug/ml incubated for 90 mins by MTT assay; assay type: functional; conditions: ATCC 90028, 1.5 h; outline: as §3
[18] = system: Candida albicans; test: Antibiofilm activity against Candida albicans ATCC 90028 grown on polystyrene surface assessed as inhibition of biofilm formation at 1.56 to 25 ug/ml added immediately after cell adhesion by bright-field microscopy; assay type: functional, organism-based
Outline: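 1x10^6 C. albicans ATCC 90028 cells allowed to adhere and grow in polystyrene 96-well wells; compound at 1.56, 3.12, 6.25, 12.5 and 25 µg ml-1; biofilm examined microscopically against an untreated growth control.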

[19] = system: Candida albicans; test: Antibiofilm eradication activity against Candida albicans ATCC 90028 grown on polystyrene surface assessed as inhibition of mature biofilm formation added 24 hrs after biofilm maturation and measured after 48 hrs by MTT assay; assay type: functional; outline: as §4
[20] = system: Candida albicans; test: Toxicity in Candida albicans ATCC 90028 planktonic cells assessed as induction of nucleic acids release at 12.5 ug/ml incubated for 1 hr by spectrophotometry; assay type: organism-based; outline: as §2
[21] = system: Candida albicans; test: Inhibition of adhesion of Candida albicans ATCC 90028 on polystyrene surface up to 25 ug/ml incubated for 90 mins by MTT assay; assay type: functional, organism-based; outline: as §4

| Compound | growth inhibition (GI) [1] | MIC80 [1] [µg/mL] | MIC80 [2] [µg/mL] | MIC80 [4] [µg/mL] | MIC80 [6] [µg/mL] | MIC80 [8] [µg/mL] | MIC80 [9] [µg/mL] | MIC80 [12] [µg/mL] | MIC80 [13] [µg/mL] | MIC80 [15] [µg/mL] | MIC80 [16] [µg/mL] | also measured |
| --- | --- | --- | --- | --- | --- | --- | --- | --- | --- | --- | --- | --- |
| CCCCCCCCCCC[N+](C)(CCCCCCCCCCC)CCNC(=O)c1ccc(OC)cc1.[I-] | Dose-dependent effect | ≤ 3.1 |  |  |  |  |  |  |  |  |  |  |
| CCCCCCCCC[N+](C)(CCCCCCCCC)CCNC(=O)c1ccc(OC)cc1.[I-] | Dose-dependent effect | 3.1 | 3.1 | 1.5 | 1.5 | 0.7 | 1.5 | 1.5 | 3.1 | 1.5 | 1.5 | selectivity ratio [3]: 4; Activity [5]: Non-Toxic; HC90 [7]: 12.5 µg/mL; inhibition [10]: Dose-dependent effect; Activity [11]: Non-Toxic; MBIC80 [14]: 3.12 µg/mL; inhibition at 12.5 µg/mL [17]: 90%; Activity [18]: Active; MBEC80 [19]: 12.5 µg/mL; Activity [20]: Non-Toxic |
| CCCCCCCC[N+](C)(CCCCCCCC)CCNC(=O)c1ccc(OC)cc1.[I-] | Dose-dependent effect | ≤ 6.2 |  |  |  |  |  |  |  |  |  |  |
| OC(Cn1cncn1)(Cn1cncn1)c1ccc(F)cc1F [FLUCONAZOLE] |  | 4 (≈ 13.1 µM) | 4 (≈ 13.1 µM) | 2 (≈ 6.53 µM) | 128 (≈ 418 µM) | 4 (≈ 13.1 µM) | 64 (≈ 209 µM) | 4 (≈ 13.1 µM) | 128 (≈ 418 µM) | 4 (≈ 13.1 µM) | 2 (≈ 6.53 µM) | inhibition [21]: inactive; inhibition [14]: inactive; inhibition [19]: inactive |
| CCCCCCCCCC[N+](C)(CCCCCCCCCC)CCNC(=O)c1ccc(OC)cc1.[I-] | Dose-dependent effect | ≤ 6.2 |  |  |  |  |  |  |  |  |  |  |
